Experimental data as given in PubChem BioAssay AID488775 (The Scripps Research Institute Molecular Screening Center, 2010).
Calls of active or inactive are those of the source.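 The calls were made as follows: active = inhibition of the reporter signal above 10%; inactive = the rest.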

The compounds below were run on GAL4DBD-VP16 transactivation domain fusion (Human herpesvirus 1 VP16) (assay: suppression of VP16-driven UAS luciferase – cell-based, luminescence, HEK293T, powder samples, counter-screen for LRH1 inverse agonist project, confirmation (AID 488775)). Conditions: HEK293T GAL4-VP16 UAS-luciferase reporter, 18-24 h; at 5 µM; stronger effect = higher value.
Outline: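 assay system = HEK293T cells with GAL4–VP16 fusion and UAS-luciferase reporter | compound = one dose, 5 µM nominal | signal = luminescence from luciferase | read-out = percent inhibition from averaged fold change relative to DMSO vehicle wells | control set = DMSO vehicle-treated cells as reference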

SMILES | inhibition
O=c1cc(N2CCN(Cc3ccc4c(c3)OCO4)CC2)[nH]c(=O)n1C1CCCCC1 | -5% (inactive)
O=C(c1ccccc1)N1CCN(c2cc(=O)n(C3CCCCC3)c(=O)[nH]2)CC1 | 8% (inactive)
CC1CCN(c2cc(=O)n(C3CCCCC3)c(=O)[nH]2)CC1 | 6% (inactive)
O=c1cc(N2CCN(C(c3ccccc3)c3ccccc3)CC2)[nH]c(=O)n1C1CCCCC1 | 11% (inactive)
O=c1cc(N2CCOCC2)[nH]c(=O)n1C1CCCCC1 | 9% (inactive)
O=c1cc(N2CCN(c3cc(Cl)cc(Cl)c3)CC2)[nH]c(=O)n1C1CCCCC1 | 1% (inactive)
O=c1cc(N2CCN(Cc3ccc(Cl)cc3)CC2)[nH]c(=O)n1C1CCCCC1 | -4% (inactive)
Cc1ccc(C)n1CCN1CCN(c2cc(=O)n(C3CCCCC3)c(=O)[nH]2)CC1 | 17%
O=c1cc(N2CCN(c3nccc4occc34)CC2)[nH]c(=O)n1C1CCCCC1 | -4% (inactive)
O=c1cc(N2CCN(C3CCCCC3)CC2)[nH]c(=O)n1C1CCCCC1 | 0% (inactive)
O=c1cc(N2CCN(CCN3CCOCC3)CC2)[nH]c(=O)n1C1CCCCC1 | 26%
O=c1cc(N2CCC(Cc3ccccc3)CC2)[nH]c(=O)n1C1CCCCC1 | 26%
COC(=O)C1CCN(c2cc(=O)n(C3CCCCC3)c(=O)[nH]2)CC1 | -12% (inactive)
O=c1cc(N2CCN(c3ccccn3)CC2)[nH]c(=O)n1C1CCCCC1 | -8% (inactive)
O=c1cc(N2CCCCC2)[nH]c(=O)n1C1CCCCC1 | 0% (inactive)
C=CCN1CCN(c2cc(=O)n(C3CCCCC3)c(=O)[nH]2)CC1 | -48% (inactive)
CCOC(=O)N1CCN(c2cc(=O)n(C3CCCCC3)c(=O)[nH]2)CC1 | -6% (inactive)
O=c1cc(N2CCN(c3nc(-c4ccccc4)ns3)CC2)[nH]c(=O)n1C1CCCCC1 | -27% (inactive)
Cc1cc(C)cc(N2CCN(c3cc(=O)n(C4CCCCC4)c(=O)[nH]3)CC2)c1 | -6% (inactive)
O=c1cc(N2CCN(c3ncccc3Cl)CC2)[nH]c(=O)n1C1CCCCC1 | 16%
O=c1cc(N2CCN(c3cccc(Cl)c3Cl)CC2)[nH]c(=O)n1C1CCCCC1 | -5% (inactive)
O=c1cc(N2CCc3ccccc32)[nH]c(=O)n1C1CCCCC1 | -11% (inactive)
CCN1CCN(c2cc(=O)n(C3CCCCC3)c(=O)[nH]2)CC1 | 0% (inactive)
O=C(c1ccco1)N1CCN(c2cc(=O)n(C3CCCCC3)c(=O)[nH]2)CC1 | 17%
O=c1cc(N2CCCC2)[nH]c(=O)n1C1CCCCC1 | -6% (inactive)

Continued, values first:

inhibition | SMILES
-13% (inactive) | Cn1c(=O)cc(N2CCN(c3ccc(F)cc3)CC2)[nH]c1=O
-7% (inactive) | CCn1c(=O)cc(N2CCN(c3ccccc3)CC2)[nH]c1=O
-10% (inactive) | CCn1c(=O)cc(N2CCN(Cc3ccccc3)CC2)[nH]c1=O
5% (inactive) | CCn1c(=O)cc(N2CCN(c3cccc(Cl)c3)CC2)[nH]c1=O
1% (inactive) | CCn1c(=O)cc(N2CCN(c3cccc(C(F)(F)F)c3)CC2)[nH]c1=O
0% (inactive) | CCn1c(=O)cc(N2CCN(C(=O)c3ccco3)CC2)[nH]c1=O
3% (inactive) | O=c1cc(N2CCN(c3cccc(C(F)(F)F)n3)CC2)[nH]c(=O)n1C1CCCCC1
26% | O=c1cc(N2CCN(c3ccc(F)cc3F)CC2)[nH]c(=O)n1C1CCCCC1
20% | C=CCn1c(N2CCN(c3cccc(C(F)(F)F)c3)CC2)cc(=O)n(C2CCCCC2)c1=O
6% (inactive) | O=c1cc(N2CCN(c3cccc(C(F)(F)F)c3)CC2)[nH]c(=O)n1Cc1ccccc1
1% (inactive) | O=c1cc(N2CCN(c3ccccc3Cl)CC2)[nH]c(=O)n1C1CCCCC1
-6% (inactive) | O=c1cc(N2CCN(c3cccc(C(F)(F)F)c3)CC2)[nH]c(=O)n1C1CCCCC1
-1% (inactive) | Cn1c(=O)cc(N2CCN(c3cccc(Cl)c3)CC2)[nH]c1=O
3% (inactive) | O=c1cc(N2CCN(c3cccc(Cl)c3)CC2)[nH]c(=O)[nH]1
-5% (inactive) | O=c1cc(N2CCN(c3ccccc3)CC2)[nH]c(=O)n1Cc1ccc(F)cc1
14% | O=c1cc(N2CCN(c3ccccc3C(F)(F)F)CC2)[nH]c(=O)n1C1CCCCC1
1% (inactive) | O=c1cc(N2CCN(c3cccc(Cl)c3)CC2)[nH]c(=O)n1C1CCCCC1

inhibition | SMILES
-16% (inactive) | O=c1cc(N2CCN(c3ccccc3)CC2)[nH]c(=O)n1C1CCCCC1
-12% (inactive) | O=c1cc(N2CCN(c3cc(C(F)(F)F)ccn3)CC2)[nH]c(=O)n1C1CCCCC1
1% (inactive) | C=CCn1c(=O)cc(N2CCN(c3cccc(C(F)(F)F)c3)CC2)[nH]c1=O
-7% (inactive) | CCn1c(=O)cc(N2CCN(c3ccc(F)cc3)CC2)[nH]c1=O
-1% (inactive) | O=c1cc(N2CCN(c3cccc(C(F)(F)F)c3)CC2)n(Cc2ccccc2)c(=O)n1C1CCCCC1
8% (inactive) | CC(C)Cn1c(=O)cc(N2CCN(c3cccc(C(F)(F)F)c3)CC2)[nH]c1=O
-9% (inactive) | O=c1cc(N2CCN(c3ccc(F)cc3)CC2)[nH]c(=O)n1C1CCCCC1
-7% (inactive) | CC1CCN(c2cc(=O)n(Cc3ccc(F)cc3)c(=O)[nH]2)CC1
-5% (inactive) | O=c1cc(N2CCN(c3ccc(C(F)(F)F)cc3)CC2)[nH]c(=O)n1C1CCCCC1
13% | O=c1cc(N2CCN(c3ncccc3C(F)(F)F)CC2)[nH]c(=O)n1C1CCCCC1
-3% (inactive) | O=c1cc(N2CCN(c3cccc(C(F)(F)F)c3)CC2)[nH]c(=O)n1-c1ccccc1
-4% (inactive) | O=c1cc(N2CCN(c3cccc(Br)c3)CC2)[nH]c(=O)n1C1CCCCC1
0% (inactive) | Cc1ccc(Cl)cc1N1CCN(c2cc(=O)n(C3CCCCC3)c(=O)[nH]2)CC1
2% (inactive) | N#CCn1c(N2CCN(c3cccc(C(F)(F)F)c3)CC2)cc(=O)n(C2CCCCC2)c1=O
7% (inactive) | O=c1cc(N2CCN(c3ccnc4cc(Cl)ccc34)CC2)[nH]c(=O)n1C1CCCCC1
1% (inactive) | COc1ccc(N2CCN(c3cc(=O)n(C4CCCCC4)c(=O)[nH]3)CC2)cc1
-7% (inactive) | O=c1cc(N2CCN(c3cccc(Cl)n3)CC2)[nH]c(=O)n1C1CCCCC1
